Test [1] is described as follows: inhibitors of TNFa-induced NFkB p65 translocation, primary screen, imaging, HUVEC, MLSMR starter and 10KST1 sets (AID 438;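 active means inhibition above 20% together with a positive visual image hit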;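 further: compound added about 3h40 before a 20 min TNFalpha stimulation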;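 on inhibition: signal is the nuclear over cytoplasmic p65 intensity ratio per well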). As to conditions: HUVEC TNFa-induced p65 nuclear translocation; cell count: measured here: nuclei count (cytotoxicity indicator), at 2.08 µM; inhibition: at 2 µM, stronger effect = higher value, 0% TNFa-plus-vehicle, 100% no-TNFa wells.
A short description of test [2]: endothelial E-selectin expression blockers – imaging, HUVEC, immunofluorescence, MLSMR starter and 10KST1 sets, primary screen (AID 487;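 active means visually confirmed hit in the image check and inhibition above 20%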;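 on inhibition: signal is fraction of cell area covered by stained E-selectin grains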;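 on nuclei count: 100% = median nuclei count of all wells on the same plate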). As to conditions: HUVEC TNFalpha-induced E-selectin immunofluorescence imaging, at 2 µM; inhibition: stronger effect = higher value; nuclei count: measured here: cell number, toxicity.
The nature of test [3]: Primary imaging screen for DUSP6 inhibitors that restore phospho-Erk in transfected HeLa cells, chemical complementation (AID 609;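 active means compounds giving at least 50% inhibition in the cell-based MKP-3 phosphatase rescue imaging test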;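 on inhibition: phospho-Erk level distribution per well compared with pooled transfected vehicle control wells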). As to conditions: HeLa MKP-3 transfected, phospho-Erk imaging KS statistic, at 10 µM, cells stimulated with TPA for 15 min.
In test [4] the target is Dual specificity protein phosphatase 6 (Homo sapiens) (UniProt Q16828). The description is as above. The settings on record: HeLa MKP-3 transfected, phospho-Erk imaging KS statistic; at 10 µM; stronger effect = higher value; cells stimulated with TPA for 15 min.
Chain of Dual specificity protein phosphatase 6 (Homo sapiens) (Q16828 whole entry, looked up): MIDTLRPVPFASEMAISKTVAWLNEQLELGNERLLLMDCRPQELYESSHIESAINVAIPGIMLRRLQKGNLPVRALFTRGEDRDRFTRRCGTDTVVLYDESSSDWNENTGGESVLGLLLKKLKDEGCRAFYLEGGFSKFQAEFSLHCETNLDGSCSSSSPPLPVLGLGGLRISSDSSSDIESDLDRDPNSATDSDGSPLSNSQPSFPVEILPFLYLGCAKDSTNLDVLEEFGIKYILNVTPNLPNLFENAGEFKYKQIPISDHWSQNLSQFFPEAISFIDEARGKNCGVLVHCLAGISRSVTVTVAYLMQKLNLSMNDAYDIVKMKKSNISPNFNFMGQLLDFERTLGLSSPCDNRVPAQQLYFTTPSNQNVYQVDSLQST
Test [5] addresses Voltage-gated potassium channel subunit beta-2 (Rattus norvegicus) (UniProt P62483). The experiment in a line: inhibitors of rat Kvbeta2 reductase activity – biochemical, NADPH fluorescence, primary screen (AID 622;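 active means fluorescence slope higher than the sample average by over 3 SD, cut at about -0.22 in these data, passing the limit was not always enough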;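 further: slope of raw intensity against log time taken from 70 to 1610 s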). The settings on record: recombinant KvBeta, 4-cyanobenzaldehyde reduction, at 10 µM, stronger effect = higher value.
The target is the same in test [6]. Briefly: enhancers of rat Kvbeta2 NADPH turnover – biochemical, NADPH fluorescence, primary screen (AID 623;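 active means NADPH fluorescence slope more negative than the mean of all samples by about 3 SD, 99.7% confidence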;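 further: fluorescence intensity change per second fitted from 20 to 320 s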). As to conditions: Recombinant KvBeta, NADPH fluorescence decrease slope, 10 min; at 10 µM; stronger effect = lower value.
Test [7] concerns the target Alpha-2C adrenergic receptor (Homo sapiens) (UniProt P18825). Briefly: compounds altering alpha2C-coupled GIRK flux – cell-based, HEK293 alpha2C/GIRK1/2, thallium flux, primary screen (AID 624;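 active means fluorescence slope after compound addition differing from the mean of all screened samples at 99.7% confidence, in either direction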;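 further: slope of fluorescence ratio to pre-addition baseline per second over 15 to 24 s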). The settings on record: thallium flux BTC fluorescence, at 10 µM, actives lie on both sides.
A short description of test [8]: inhibitors of larval lipid processing in zebrafish, primary screen, whole organism, PED6 fluorescence, gall bladder and intestine (AID 686;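 active means a full or partial loss of lipid-probe fluorescence in the fish gall bladder, intestine or both, judged by eye; inactive means no fluorescence loss, or compound toxic to the fish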;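 further: larvae 5 to 7 days old with five fish per well; signal comes from phospholipase A2 cleavage of quenched PED6 carried via bile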). The settings on record: Zebrafish larvae PED6 lipid processing, fluorescence scoring; screened at 20 µM (by protocol). In a few lines: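 system = live zebrafish larvae aged 5-7 days, whole organism | probe or stimulus = ingested quenched lipid PED6 at 100 nM | doses = 20 µM single dose | timing = overnight exposure | detection = fluorescence microscopy with visual scoring of gall bladder and intestine | read-out = visual per-well fluorescence inhibition score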

A short description of test [9]: loss of swimming-algae plug formation – whole organism, Chlamydomonas reinhardtii, WT vs cilia-less mutant, absorbance, 96-well, primary screen (AID 463189).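 Further: 0% = wild type cc124 cells in DMSO and 100% = ciliumless bld1 mutant cells.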 The settings on record: Chlamydomonas reinhardtii gravitaxis, OD600 absorbance, 2 days; at 10 µM; stronger effect = higher value.
Where [10] appears, read: measured here: cell density z-score.
The mark [11] stands for this setting: measured here: nuclear c-Myc green intensity z-score.
The mark [12] stands for this setting: measured here: nuclear pErk red intensity z-score, stronger effect = higher value.

Activity calls are given as the source filed them.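 How the source made its calls, unless noted: active means inhibition at or above 50% relative to wild type and mutant plate controls; inactive means inhibition below 50%.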

Chain of Voltage-gated potassium channel subunit beta-2 (Rattus norvegicus) (P62483 whole entry, looked up): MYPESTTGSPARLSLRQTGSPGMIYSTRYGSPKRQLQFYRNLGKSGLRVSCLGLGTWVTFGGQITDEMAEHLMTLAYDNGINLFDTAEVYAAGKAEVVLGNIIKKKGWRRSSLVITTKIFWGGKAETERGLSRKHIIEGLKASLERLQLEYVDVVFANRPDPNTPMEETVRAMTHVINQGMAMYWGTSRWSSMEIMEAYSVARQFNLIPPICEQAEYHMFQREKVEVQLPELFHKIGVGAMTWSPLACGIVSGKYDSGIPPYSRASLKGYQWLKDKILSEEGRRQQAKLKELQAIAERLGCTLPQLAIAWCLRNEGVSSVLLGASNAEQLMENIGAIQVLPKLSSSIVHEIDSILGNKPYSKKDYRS
Chain of Alpha-2C adrenergic receptor (Homo sapiens) (P18825 whole entry, looked up): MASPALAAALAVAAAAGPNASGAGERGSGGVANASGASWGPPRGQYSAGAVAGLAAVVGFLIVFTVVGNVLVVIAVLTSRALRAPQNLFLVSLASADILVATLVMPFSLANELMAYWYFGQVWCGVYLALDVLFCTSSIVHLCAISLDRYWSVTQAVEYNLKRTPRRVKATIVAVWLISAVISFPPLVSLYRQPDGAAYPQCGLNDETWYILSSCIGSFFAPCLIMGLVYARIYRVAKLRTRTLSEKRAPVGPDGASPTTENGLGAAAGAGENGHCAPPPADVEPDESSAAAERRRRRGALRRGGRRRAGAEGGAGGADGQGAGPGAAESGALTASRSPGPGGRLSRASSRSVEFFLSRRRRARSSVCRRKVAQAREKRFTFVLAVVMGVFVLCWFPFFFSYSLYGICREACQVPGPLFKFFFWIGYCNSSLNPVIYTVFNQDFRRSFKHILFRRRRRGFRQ

One may read the inhibition as the drop in the measured response relative to a control, in per cent. On to `Cn1c(=O)n(CCc2ccccc2)c(=O)c2c1ncn2Cc1ccccc1`, for which the cell count in test [1] was 505. Also, the inhibition in test [1] was -1.6% (inactive); in test [2], 42.5% (inactive); in test [4] it was -6.48% (inactive); in [9] it was -10.3% (inactive). This molecule also came in with a nuclei count in test [2] of 115%. The figures for the z-score in test [3] (setting [10]), in [3] (setting [11]) and in test [3] (setting [12]) were -0.468, 1.76 and -0.503, respectively. For the same molecule, the fluorescence slope in test [5] is -0.508 (inactive). Moreover, the NADPH fluorescence slope in test [6] is -0.000139 (inactive). Besides, in [7], the slope is 0.00833 (inactive). Besides, the molecule was classed as inactive in test [8].
For the molecule `CCOc1ccc(-c2nn3c(-c4ccc(OC)cc4)nnc3s2)cc1`, the cell count in test [1] amounted to 620. For the same molecule, the inhibition in test [1] is -14.6% (inactive); in test [2], -58.9% (inactive); in test [4] it was 2.92% (inactive); in test [9] it was 5.79% (inactive). This molecule also gave a nuclei count in [2] of 162%. Further, the figures for the z-score in [3] (setting [10]), in test [3] (setting [11]) and in test [3] (setting [12]) were 0.559, -1.74 and 0.0677, respectively. For the same molecule, the fluorescence slope in [5] is -0.443 (inactive). Further, the NADPH fluorescence slope in test [6] was -7.7e-05 (inactive). Moreover, in test [7], the slope is 0.00846 (inactive). Also, the result in [8] was inactive.
Take `CCOC(=O)c1[nH]c2cc3c(cc2c1NC(=O)CN1CCC(C)CC1)OCO3`: the cell count in test [1] came out at 554. The inhibition in test [1] was -1.1% (inactive); in test [2], -6.5% (inactive); in test [4], 1.6e-07% (inactive); in test [9], -6.78% (inactive). The same molecule returned a nuclei count in test [2] of 155%. The values for the z-score in test [3] (setting [10]), in test [3] (setting [11]) and in [3] (setting [12]) were -0.767, 1.52 and -0.0577, respectively. Moreover, in [5], the fluorescence slope is -0.27 (inactive). For the same molecule, in test [6], the NADPH fluorescence slope is 6.7e-06 (inactive). For the same molecule, the slope in [7] was 0.00467 (inactive). For the same molecule, the outcome in [8] was inactive.
As to `O=C1C(=O)N(CCN2CCOCC2)C(c2ccccn2)/C1=C(/O)c1ccccc1` (centres undefined), the cell count in test [1] was 382. In addition, the inhibition is -4.7% (inactive) in test [1], -87.4% (inactive) in test [2], -0.159% (inactive) in test [4] and -11.4% (inactive) in [9]. This molecule yielded a nuclei count in [2] of 107%. In addition, the z-score was -0.264 in test [3] (setting [10]), 0.535 in [3] (setting [11]) and -1.2 in test [3] (setting [12]). The fluorescence slope in [5] was -0.432 (inactive). The NADPH fluorescence slope in [6] was -1.4e-05 (inactive). Moreover, the slope in [7] was 0.00578 (inactive). Also, the molecule was classed as inactive in test [8].
Take `CCOC(=O)CC(=O)CSc1nc2c(cc1C#N)CCCCCC2`: the cell count in test [1] came out at 706. The inhibition was -1.3% (inactive) in [1], 25.1% (inactive) in [2], -8.95% (inactive) in test [4] and 0.237% (inactive) in test [9]. In [2], this molecule returned a nuclei count of 180%. Besides, the z-score in test [3] (setting [10]) was -0.436; in test [3] (setting [11]) it was -0.188; in test [3] (setting [12]), -0.491. The fluorescence slope in test [5] is -0.285 (inactive). For the same molecule, the NADPH fluorescence slope in test [6] is -5.2e-06 (inactive). Also, the slope in [7] was 0.00458 (inactive). Moreover, in test [8], the molecule was called inactive.
Consider `COc1ccc(OC(=O)c2cc3ccccc3o2)cc1`, for which, in [1], the cell count was 610. Besides, the inhibition is -1.1% (inactive) in test [1], 77.3% (active) in [2], -9.66% (inactive) in test [4] and -0.854% (inactive) in [9]. The nuclei count in test [2] turned out to be 142%. Further, the results for the z-score in test [3] (setting [10]), in test [3] (setting [11]) and in test [3] (setting [12]) were -0.358, -0.13 and -0.531, respectively. Moreover, the fluorescence slope in [5] was -0.377 (inactive). In test [6], the NADPH fluorescence slope is -3.8e-05 (inactive). The slope in test [7] was 0.0058 (inactive). Also, the result in [8] was inactive.
As to `Cc1cc(C)c(NC(=O)OCCN2CCOCC2)c(C)c1`, the cell count in test [1] amounted to 581. Also, the inhibition in test [1] was -17.3% (inactive); in test [2], -82.2% (inactive); in test [4], 3.56% (inactive); in test [9] it was 19.8% (inactive). In test [2], this molecule came in with a nuclei count of 168%. The z-score was -0.0769 in test [3] (setting [10]), -0.6 in test [3] (setting [11]) and 1.06 in test [3] (setting [12]). Further, the fluorescence slope in [5] is -0.468 (inactive). Besides, the NADPH fluorescence slope in test [6] is -7.1e-05 (inactive). Besides, the slope in test [7] is 0.00577 (inactive). Moreover, the molecule was classed as inactive in test [8].
As to `CCCCC(C(=O)O)C(C)CC(=O)Nc1cccc(C(=O)O)c1` (centres undefined), the cell count in test [1] is 630. Moreover, the inhibition in test [1] is -4.4% (inactive); in test [2] it was -102% (inactive); in test [4], 18.6% (inactive); in test [9] it was 0.959% (inactive). Also, the nuclei count in [2] is 176%. In addition, the z-score was 0.159 in test [3] (setting [10]), -1.73 in test [3] (setting [11]) and 0.323 in test [3] (setting [12]). In addition, in test [5], the fluorescence slope was -0.486 (inactive). Besides, the NADPH fluorescence slope in [6] was -0.000152 (inactive). For the same molecule, in test [7], the slope is 0.00384 (inactive). Besides, the molecule was called inactive in [8].
As to `CSc1nc(N)c(C#N)c(-c2ccccc2Cl)c1C#N`, the cell count in test [1] is 361. Moreover, the inhibition in test [1] was -5.2% (inactive); in test [2], 16.8% (inactive); in [4], -2.07% (inactive); in [9], -18.7% (inactive). Also, the nuclei count in test [2] came out at 95%. The z-score in [3] (setting [10]) was -2.2; in test [3] (setting [11]) it was 1.67; in [3] (setting [12]), -0.0312. Also, the fluorescence slope in test [5] was -0.456 (inactive). In [6], the NADPH fluorescence slope is -0.000311 (inactive). Further, the slope in test [7] was 0.00479 (inactive). Also, the outcome in test [8] was inactive.
For the molecule `Nc1ccc(Cl)cc1/C(=N/O)c1ccccc1`, in test [1], the cell count came to 337. Also, the inhibition in test [1] was -13.8% (inactive); in [2] it was -23% (inactive); in test [4] it was 1.75% (inactive); in test [9] it was 16.2% (inactive). In addition, the nuclei count in test [2] came to 65.2%. Besides, the z-score in [3] (setting [10]) was 0.198; in test [3] (setting [11]) it was 0.536; in test [3] (setting [12]), -0.0149. Moreover, the fluorescence slope in [5] is -0.451 (inactive). For the same molecule, the NADPH fluorescence slope in test [6] was 9e-06 (inactive). Also, in test [7], the slope was 0.00461 (inactive). The outcome in [8] was inactive.
Regarding `Clc1ccc2[nH]c3c(NCCN4CCOCC4)ncnc3c2c1`, the cell count in [1] came to 504. The inhibition in test [1] is -25% (inactive); in [2], -70% (inactive); in test [4], -2.47% (inactive); in [9], 2.54% (inactive). In addition, the nuclei count in test [2] was found to be 154%. Moreover, the z-score in test [3] (setting [10]) was -1.3; in test [3] (setting [11]), 0.291; in [3] (setting [12]), 1.3. Moreover, the fluorescence slope in test [5] is -0.503 (inactive). Further, in test [6], the NADPH fluorescence slope was -3.9e-05 (inactive). Moreover, the slope in test [7] was 0.00429 (inactive). In addition, the molecule was classed as inactive in test [8].
For `CCC1(C)Cc2c(sc3[nH]c(=O)[nH]c(=O)c23)CS1` (centres undefined), in test [1], the cell count is 666. In addition, the inhibition was -8.2% (inactive) in [1], -11.4% (inactive) in test [2], 1.75% (inactive) in test [4] and 2.21% (inactive) in test [9]. The molecule further showed a nuclei count in test [2] of 170%. Further, the z-score was 0.81 in test [3] (setting [10]), -1.43 in [3] (setting [11]) and -0.857 in test [3] (setting [12]). Further, the fluorescence slope in test [5] was -0.519 (inactive). Further, the NADPH fluorescence slope in test [6] was -4.7e-05 (inactive). Moreover, in [7], the slope is 0.00488 (inactive). In addition, the call in [8] was inactive.
With `CCCCNC(=O)c1c(N)n(/N=C/c2cccnc2)c2nc3ccccc3nc12`, the cell count in [1] amounted to 474. In addition, the inhibition was 4.9% (inactive) in [1], -130% (inactive) in test [2], 24.5% (inactive) in test [4] and 29% (inactive) in test [9]. This molecule displayed a nuclei count in [2] of 139%. The values for the z-score in test [3] (setting [10]), in test [3] (setting [11]) and in [3] (setting [12]) were 1.68, -0.352 and 0.256, respectively. In addition, in test [5], the fluorescence slope is -0.456 (inactive). Moreover, the NADPH fluorescence slope in [6] is 5.4e-07 (inactive). In test [7], the slope was 0.0052 (inactive). Also, the result in test [8] was inactive.

Source of the values: PubChem BioAssay.
